Assay results reported in ChEMBL document CHEMBL1123947, “Design, structure-activity, and molecular modeling studies of potent renin inhibitory peptides having N-terminal Nin-For-Trp (Ftr): angiotensinogen congeners modified by P1-P1' Phe-Phe, Sta, Leu psi[CH(OH)CH2]Val or leu psi[CH2NH]Val substitutions” (J Med Chem, 1988).
Numbered stars: 1 amine (or outer) side, 2 acyl side, 3 side chain; on linkers, the order of the positions; unused ones are H or OH. Square brackets hold non-standard residues; d marks the D form. Peptide text beside a SMILES is read from it. * marks the point of attachment. ξ: configuration not given here. Sta(3ξ) = CC(C)C[C@H](N[*:1])C(O)CC(=O)[*:2]; X4 = CC(C)C[C@H](N*)C(O)C[C@H](C(N)=O)C(C)C; X5 = CC(C)C[C@@H](CN[C@H](C(N)=O)C(C)C)N*; X1 = CC(C)CC(N[*:1])C(O)CC(=O)[*:2]; X3 = CC(C)CC(N[*:1])C(O)C(=O)[*:2]; Ile(3ξ) = CCC(C)[C@H](N)C(=O)O; X2 = CC(C)CC(N*)C(O)CC(N)=O; Cbz = O=C(OCc1ccccc1)*; Boc = CC(C)(C)OC(=O)*; For = O=C*

Legend:
[1] = molecular target: Renin (Sus scrofa); assay: In vitro inhibitory activity towards porcine kidney renin
[2] = molecular target: T1, Renin (Homo sapiens, UniProt P00797); assay: In vitro inhibitory activity against human plasma renin; assay type: cell-free
T1 sequence (P00797 whole entry): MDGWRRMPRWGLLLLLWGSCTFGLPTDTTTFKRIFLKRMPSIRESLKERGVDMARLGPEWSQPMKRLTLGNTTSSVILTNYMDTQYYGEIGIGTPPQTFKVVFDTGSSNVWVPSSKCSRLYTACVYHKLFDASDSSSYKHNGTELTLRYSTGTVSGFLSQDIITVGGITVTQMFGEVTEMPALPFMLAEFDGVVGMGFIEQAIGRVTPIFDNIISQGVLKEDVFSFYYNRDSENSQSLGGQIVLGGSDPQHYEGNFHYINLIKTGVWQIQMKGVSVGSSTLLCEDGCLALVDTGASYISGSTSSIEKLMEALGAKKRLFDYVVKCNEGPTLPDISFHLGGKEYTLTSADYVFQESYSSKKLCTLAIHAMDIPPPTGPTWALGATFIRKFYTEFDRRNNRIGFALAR
In short: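 Reconstituted lyophilized human plasma with 0.1% EDTA, plus PMSF and maleate buffer (pH 6.0). Inhibitor added in 1.0% Tween 80/water vehicle. Angiotensin I generated for 90 min at 37 °C and measured by RIA.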

IC50 [1]	IC50 [2]	Compound
370 µM	–	CC(C)CC(NC(=O)[C@@H](N)Cc1cnc[nH]1)C(O)CC(=O)N[C@@H](CC(C)C)C(=O)N[C@@H](Cc1ccccc1)C(N)=O (some centres undefined)
–	0.00011 µM	CC[C@H](C)[C@H](NC(=O)[C@@H](C[C@H](O)[C@H](CC(C)C)NC(=O)[C@H](Cc1c[nH]cn1)N(C)C(=O)[C@H](Cc1ccccc1)NC(=O)[C@@H]1CCCN1C(=O)OC(C)(C)C)C(C)C)C(=O)NCc1ccccn1
–	5 µM	CC(=O)N[C@H](Cc1c[nH]c2ccccc12)C(=O)N1CCC[C@H]1C(=O)N[C@@H](Cc1ccccc1)C(=O)N[C@@H](Cc1c[nH]cn1)C(=O)N[C@@H](Cc1ccccc1)C(=O)N[C@@H](Cc1ccccc1)C(=O)N[C@H](C(=O)N[C@@H](Cc1cn(C=O)c2ccccc12)C(N)=O)C(C)C
–	0.5 µM	CC(=O)N[C@@H](Cc1cn(C=O)c2ccccc12)C(=O)N1CCC[C@H]1C(=O)N[C@@H](Cc1ccccc1)C(=O)N[C@@H](Cc1cnc[nH]1)C(=O)N[C@@H](Cc1ccccc1)C(=O)N[C@@H](Cc1ccccc1)C(=O)N[C@H](C(=O)N[C@@H](Cc1cn(C=O)c2ccccc12)C(N)=O)C(C)C
–	0.014 µM	CC[C@H](C)[C@H](NC(=O)CC(O)[C@H](CC(C)C)NC(=O)[C@H](Cc1c[nH]cn1)NC(=O)[C@H](Cc1ccccc1)NC(=O)[C@@H]1CCCN1C(=O)[C@@H](Cc1cn(C=O)c2ccccc12)NC(C)=O)C(N)=O (some centres undefined)
–	0.01 µM	CC[C@H](C)[C@H](NC(=O)[C@@H](NC[C@H](CC(C)C)NC(=O)[C@H](Cc1c[nH]cn1)NC(=O)[C@H](Cc1ccccc1)NC(=O)[C@@H]1CCCN1C(=O)[C@H](Cc1c[nH]cn1)NC(=O)[C@@H]1CCCN1)C(C)C)C(=O)N[C@@H](Cc1c[nH]cn1)C(=O)N[C@@H](CCCCN)C(=O)O
–	0.0001 µM	CC[C@H](C)[C@H](NC(=O)CC(O)[C@H](CC(C)C)NC(=O)[C@H](Cc1cnc[nH]1)NC(=O)[C@H](Cc1ccccc1)NC(=O)[C@@H]1CCCN1C(=O)[C@H](Cc1cn(C=O)c2ccccc12)NC(C)=O)C(N)=O (some centres undefined)
–	~100 µM	CC(=O)N[C@H](Cc1c[nH]cn1)C(=O)N1CCC[C@H]1C(=O)N[C@@H](Cc1ccccc1)C(=O)N[C@@H](Cc1ccccc1)C(=O)N[C@H](C(=O)N[C@@H](Cc1cn(C=O)c2ccccc12)C(N)=O)C(C)C
–	> 100 µM	CC(=O)N[C@H](Cc1cn(C=O)c2ccccc12)C(=O)N1CCC[C@H]1C(=O)N[C@@H](Cc1ccccc1)C(=O)N[C@@H](Cc1cnc[nH]1)C(=O)N[C@@H](Cc1ccccc1)C(=O)N[C@@H](Cc1ccccc1)C(=O)N[C@H](C(=O)N[C@@H](Cc1cn(C=O)c2ccccc12)C(N)=O)C(C)C
–	> 100 µM	CC(=O)N[C@@H](Cc1c[nH]cn1)C(=O)N[C@@H](Cc1ccccc1)C(=O)N[C@@H](Cc1cn(C=O)c2ccccc12)C(=O)N[C@@H](Cc1ccccc1)C(=O)N[C@@H](Cc1ccccc1)C(=O)N[C@H](C(=O)N[C@@H](Cc1cn(C=O)c2ccccc12)C(N)=O)C(C)C (Ac-HFW(For)FFVW(For)-NH2)
–	8.3 µM	CC(=O)N[C@@H](Cc1cnc[nH]1)C(=O)N1CCC[C@H]1C(=O)N[C@@H](Cc1ccccc1)C(=O)N[C@@H](Cc1cnc[nH]1)C(=O)N[C@@H](Cc1ccccc1)C(=O)N[C@@H](Cc1ccccc1)C(=O)N[C@H](C(=O)N[C@@H](Cc1cn(C=O)c2ccccc12)C(N)=O)C(C)C (Ac-HPFHFFVW(For)-NH2)
–	0.0068 µM	CC[C@H](C)[C@H](NC(=O)CC(O)[C@H](CC(C)C)NC(=O)[C@H](Cc1cnc[nH]1)NC(=O)[C@H](Cc1ccccc1)NC(=O)[C@@H]1CCCN1C(=O)[C@H](Cc1cnc[nH]1)NC(C)=O)C(N)=O (some centres undefined) (Ac-HPFH[Sta(3ξ)]I-NH2)
–	> 100 µM	CC(=O)N[C@@H](Cc1cn(C=O)c2ccccc12)C(=O)NCC(=O)N[C@@H](Cc1ccccc1)C(=O)N[C@@H](Cc1cnc[nH]1)C(=O)N[C@@H](Cc1ccccc1)C(=O)N[C@@H](Cc1ccccc1)C(=O)N[C@H](C(=O)N[C@@H](Cc1cn(C=O)c2ccccc12)C(N)=O)C(C)C (Ac-W(For)GFHFFVW(For)-NH2)
–	0.0038 µM	CC(=O)N[C@@H](Cc1cn(C=O)c2ccccc12)C(=O)N1CCC[C@H]1C(=O)N[C@@H](Cc1ccccc1)C(=O)N[C@@H](Cc1cnc[nH]1)C(=O)NC(CC(C)C)C(O)CC(N)=O (some centres undefined) (Ac-W(For)PFH-X2)
–	0.00031 µM	CC(=O)N[C@@H](Cc1cn(C=O)c2ccccc12)C(=O)N1CCC[C@H]1C(=O)N[C@@H](Cc1ccccc1)C(=O)N[C@@H](Cc1c[nH]cn1)C(=O)N[C@@H](CC(C)C)C(O)C[C@H](C(N)=O)C(C)C (some centres undefined) (Ac-W(For)PFH-X4)
–	0.021 µM	CC(=O)N[C@@H](Cc1cn(C=O)c2ccccc12)C(=O)N1CCC[C@H]1C(=O)N[C@@H](Cc1ccccc1)C(=O)N[C@@H](Cc1c[nH]cn1)C(=O)N[C@H](CN[C@H](C(N)=O)C(C)C)CC(C)C (Ac-W(For)PFH-X5)
–	> 100 µM	CC(=O)N[C@@H](Cc1cn(C=O)c2ccccc12)C(=O)N1CCC[C@H]1C(=O)N[C@@H](Cc1ccccc1)C(=O)N[C@@H](Cc1c[nH]cn1)C(=O)N[C@@H](Cc1ccccc1)C(=O)N[C@@H](Cc1ccccc1)C(N)=O (Ac-W(For)PFHFF-NH2)
–	2.1 µM	CC(=O)N[C@@H](Cc1cn(C=O)c2ccccc12)C(=O)N1CCC[C@H]1C(=O)N[C@@H](Cc1ccccc1)C(=O)N[C@@H](Cc1cnc[nH]1)C(=O)N[C@@H](Cc1ccccc1)C(=O)N[C@@H](Cc1ccccc1)C(=O)N[C@H](C(N)=O)C(C)C (Ac-W(For)PFHFFV-NH2)
–	0.00053 µM	CC(=O)N[C@@H](Cc1cn(C=O)c2ccccc12)C(=O)N1CCC[C@H]1C(=O)N[C@@H](Cc1ccccc1)C(=O)N[C@@H](Cc1c[nH]cn1)C(=O)NC(CC(C)C)C(O)CC(=O)N[C@H](C(N)=O)C(C)C (some centres undefined) (Ac-W(For)PFH[X1]V-NH2)
–	0.00038 µM	CC(=O)N[C@@H](Cc1cn(C=O)c2ccccc12)C(=O)N1CCC[C@H]1C(=O)N[C@@H](Cc1ccccc1)C(=O)N[C@@H](Cc1cnc[nH]1)C(=O)NC(CC(C)C)C(O)CC(=O)N[C@H](C(=O)N[C@@H](Cc1cn(C=O)c2ccccc12)C(N)=O)C(C)C (some centres undefined) (Ac-W(For)PFH[X1]VW(For)-NH2)
–	0.0016 µM	CC[C@H](C)[C@H](NC(=O)CC(O)[C@H](CC(C)C)NC(=O)[C@H](Cc1c[nH]cn1)NC(=O)[C@H](Cc1ccccc1)NC(=O)[C@@H]1CCCN1C(=O)[C@H](Cc1c[nH]c2ccccc12)NC(C)=O)C(N)=O (some centres undefined) (Ac-WPFH[Sta(3ξ)]I-NH2)
–	0.001 µM	CC[C@H](C)[C@H](NC(=O)C(O)C(CC(C)C)NC(=O)[C@H](Cc1c[nH]cn1)NC(=O)[C@H](Cc1ccccc1)NC(=O)[C@@H]1CCCN1C(=O)[C@H](CCCN=C(N)N)NC(=O)[C@H](CCCN=C(N)N)NC(=O)OCc1ccccc1)C(=O)N[C@@H](Cc1c[nH]cn1)C(=O)N[C@@H](CCCCNC(=O)OC(C)(C)C)C(=O)OC (some centres undefined) (Cbz-RRPFH[X3]IHK(Boc)-OMe)
–	0.031 µM	CCC(C)[C@H](NC(=O)CC(O)C(CC(C)C)NC(=O)[C@H](Cc1c[nH]cn1)NC(=O)[C@H](Cc1ccccc1)NC(=O)[C@@H]1CCCN1C=O)C(N)=O (some centres undefined) (For-PFH[X1][Ile(3ξ)]-NH2)
0.2 µM	–	CC(C)CC(NC(=O)[C@H](Cc1c[nH]cn1)NC(=O)[C@H](Cc1ccccc1)NC(=O)[C@@H]1CCCN1)C(O)CC(=O)N[C@@H](CC(C)C)C(=O)N[C@@H](Cc1ccccc1)C(N)=O (some centres undefined) (H-PFH[X1]LF-NH2)
